Tests used:
[1] = Tested for activation of Glutamate decarboxylase; the ratio of Vmax in the presence of activators to the Vmax in the absence of activators at a concentration of 2.5 mM.
How it was run: (§1)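 Purified GAD (57 µg; sp act. 7.8 nmol/min·mg), 50 mM potassium phosphate pH 7.2, 37 °C, 60 min. Substrate L-glutamate 0.5–0.10 mM spiked with [1-14C]-L-glutamate. Activator at 2.5–0.05 mM. Reaction quenched with 6 M H2SO4; released 14CO2 trapped in KOH center well and counted. Vmax taken from 1/dpm vs 1/[glutamate] plots. Activation is Vmax(+activator)/Vmax(none) ×100%.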

[2] = Tested for activation of Glutamate decarboxylase; the ratio of Vmax in the presence of activators to the Vmax in the absence of activators at a concentration of 1.0 mM.; how it was run: as §1
[3] = Tested for activation of Glutamate decarboxylase; the ratio of Vmax in the presence of activators to the Vmax in the absence of activators at a concentration of 250 uM.; how it was run: as §1
[4] = Compound was tested for anticonvulsant activity in Mice by iv administration at the dose of 14.4 mg/kg; 9/10; assay type: functional, Mus musculus
How it was run: (§2)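 Male CF-1 mice (20-28 g), compound given iv. 120 min later, low-intensity corneal electroshock (17 mA base-to-peak sinusoidal, 0.2 s). Protection was scored as prevention of hindlimb tonic extensor seizure and reported as number protected/number tested.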

[5] = Compound was tested for anticonvulsant activity in Mice by iv administration at the dose of 100 mg/kg; assay type: functional, Mus musculus; how it was run: as §2
[6] = Compound was tested for activation of Glutamate decarboxylase which is the ratio of Vmax in the presence of activators to the Vmax in the absence of activators at a concentration of 500 uM.; how it was run: as §1
[7] = Compound was tested for activation of Glutamate decarboxylase which is the ratio of Vmax in the presence of activators to the Vmax in the absence of activators at a concentration of 100 uM.; how it was run: as §1
[8] = Compound was tested for anticonvulsant activity in Mice by iv administration at the dose of 100 mg/kg; 2/10; assay type: functional, Mus musculus; how it was run: as §2
[9] = Compound was tested for anticonvulsant activity in Mice by iv administration at the dose of 100 mg/kg.; assay type: functional, Mus musculus; how it was run: as §2
[10] = Compound was tested for anticonvulsant activity in Mice by iv administration at the dose of 30 mg/kg; 2/10; assay type: functional, Mus musculus; how it was run: as §2
[11] = Compound was tested for anticonvulsant activity in Mice by iv administration at the dose of 100 mg/kg; 3/5; assay type: functional, Mus musculus; how it was run: as §2
[12] = Compound was tested for anticonvulsant activity in Mice by iv administration at the dose of 100 mg/kg; 0/10; assay type: functional, Mus musculus; how it was run: as §2
[13] = Compound was tested for anticonvulsant activity in Mice by iv administration at the dose of 100 mg/kg; 6/10; assay type: functional, Mus musculus; how it was run: as §2
[14] = Compound was tested for anticonvulsant activity in Mice by iv administration at the dose of 100 mg/kg; 4/10; assay type: functional, Mus musculus; how it was run: as §2
[15] = Compound was tested for anticonvulsant activity in Mice by iv administration at the dose of 100 mg/kg; 5/10; assay type: functional, Mus musculus; how it was run: as §2
[16] = Compound was tested for activation of Glutamate decarboxylase which is the ratio of Vmax in the presence of activators to the Vmax in the absence of activators at a concentration of 50 uM.; how it was run: as §1

Structure (SMILES) | Activity [1] | Activity [2] | Activity [3] | other results
NCC(CC(=O)O)C1CCCCC1 (stereo not drawn) | 125 | 100 | 100 | –
CC(C)CC(CN)CC(=O)O (stereo not drawn) | – | – | 109 | No. of animals protected [4]: 9
C[C@@H](CN)CC(=O)O | 327 | 202 | – | No. of animals protected [5]: 5; Activity [6]: 185; Activity [7]: 128
CCCCCNCC(N)=O | 230 | 170 | 126 | –
CCCCC(CN)CC(=O)O (stereo not drawn) | 178 | 117 | 105 | No. of animals protected [8]: 2
NCC1(CC(=O)O)CCCCC1 | 178 | 145 | 105 | –
CCCC(CCC)C(=O)O | 207 | 138 | – | Activity [6]: 124; Activity [7]: 115
C[C@H](CN)CC(=O)O | 170 | 118 | 103 | No. of animals protected [9]: 5
CCC(C)C(CN)CC(=O)O (stereo not drawn) | 169 | 119 | 105 | No. of animals protected [10]: 2
CCCC(CN)CC(=O)O (stereo not drawn) | 156 | 112 | 105 | No. of animals protected [11]: 3
CCC(CN)CC(=O)O (stereo not drawn) | 172 | 128 | 108 | No. of animals protected [9]: 5
CC(C)CCC(CN)CC(=O)O (stereo not drawn) | 142 | 118 | 109 | No. of animals protected [12]: 0
CC(C)C(CN)CC(=O)O (stereo not drawn) | 140 | 108 | 104 | No. of animals protected [13]: 6
CC(C)(CN)CC(=O)O | 174 | 125 | 109 | No. of animals protected [9]: 8
CC(C)(C)CC(CN)CC(=O)O (stereo not drawn) | 279 | 181 | 130 | No. of animals protected [14]: 4
CC(C)(C)C(CN)CC(=O)O (stereo not drawn) | 295 | 174 | – | Activity [6]: 147; Activity [7]: 117; No. of animals protected [15]: 5
CC(CN)CC(=O)O (stereo not drawn) | 239 | 168 | 128 | Activity [16]: 107; Activity [6]: 142; Activity [7]: 118; No. of animals protected [9]: 3
